Data set [1] has as its system Mycobacterium tuberculosis. Description: Antimycobacterial activity against Mycobacterium tuberculosis H37Rv at 6.25 ug/ml by broth microdilution assay. In kind it is functional. An outline of the steps:
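Single-concentration screen at 6.25 µg/mL against M. tuberculosis H37Rv (ATCC 27294), broth microdilution in BACTEC 12B medium. Read-out is % growth inhibition versus controls. At least 90% inhibition counted as active.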
(In general: In broth dilution the organism is exposed to a series of concentrations in liquid medium.)

Data set [2] relates to Mus musculus. Description: Neurotoxicity in mouse at 100 mg/kg after 0.5 hrs. The data set is classed as toxicity, organism-based. More on the design: dose 100 mg/kg. Particulars: in vivo. An outline of the steps: (§1)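 Mice dosed intraperitoneally at 30, 100 and 300 mg/kg; 1a and 1b given as hydrochloride salts. Observed 0.5 and 4 h after dosing. Value is number of animals showing neurological deficit over number dosed. Deaths also recorded.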

The nature of data set [3]: Lipophilicity, log P of the compound. The data set is classed as physicochemical. To be noted: octanol/water. A digest of the protocol: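 log P calculated with ACD algorithm and database statistics; not measured experimentally.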
Data set [4] concerns Mus musculus. Description: Neurotoxicity in mouse at 300 mg/kg after 4 hrs. The data set is classed as toxicity, organism-based. More on the design: dose 300 mg/kg. Particulars: in vivo. An outline of the steps:
as §1

Data set [5] concerns Rattus norvegicus. Description: Neurotoxicity in rat at 30 mg/kg, po after 2 hrs. On the set-up: dose 30 mg/kg, route oral. In kind it is toxicity, organism-based. To be noted: in vivo. A digest of the protocol:
(§2)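 Rats dosed orally at 30 or 50 mg/kg and examined for neurotoxicity 0.25, 0.5, 1, 2 and 4 h after dosing. Four animals per group, with three rats at one 0.5 h time point.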

Data set [6] concerns Mus musculus. Description: Neurotoxicity in mouse at 100 mg/kg after 4 hrs. In kind it is toxicity, organism-based. On the set-up: dose 100 mg/kg. To be noted: in vivo. An outline of the steps:
as §1

Data set [7] deals with Mus musculus. In words: Neurotoxicity in mouse at 300 mg/kg after 0.5 hrs. In kind it is toxicity, organism-based. To be noted: in vivo. On the set-up: dose 300 mg/kg. An outline of the steps:
as §1

For data set [8], the system named is Rattus norvegicus. In words: Neurotoxicity in rat at 30 mg/kg, po after 0.5 hrs. In kind it is toxicity, organism-based. On the set-up: dose 30 mg/kg, route oral. To be noted: in vivo. An outline of the steps: as §2
In data set [9] the test system is Rattus norvegicus. In words: Neurotoxicity in rat at 30 mg/kg, po after 4 hrs. The data set is classed as toxicity, organism-based. More on the design: dose 30 mg/kg, route oral. Particulars: in vivo. An outline of the steps:
as §2

Data set [10] relates to Rattus norvegicus. In words: Neurotoxicity in rat at 50 mg/kg, po after 1 hr. The data set is classed as toxicity, organism-based. On the set-up: dose 50 mg/kg, route oral. Particulars: in vivo. An outline of the steps: as §2

Structures are written as SMILES.

For orientation: inhibition means how much of the control response was suppressed. Low values mean little suppression, high ones strong suppression. Usually logP stands for a log measure of how a compound divides between an organic and an aqueous phase. Compound `Cl.O=C1/C(=C/c2ccc(Cl)cc2)CN(C(=O)c2ccc(OCCN3CCOCC3)cc2)C/C1=C\c1ccc(Cl)cc1` returned an inhibition at 6.25 µg/mL in data set [1] of 0%. In addition, the Activity result in data set [2], in data set [4], in data set [5], in data set [6] and in data set [7] was “Non-toxic” in each case. Besides, in data set [3] (read-out: logP), the logP came out at 6.4.

In turn, `CN(C)CCOc1ccc(C(=O)N2C/C(=C\c3ccc([N+](=O)[O-])cc3)C(=O)/C(=C/c3ccc([N+](=O)[O-])cc3)C2)cc1.Cl` registered an inhibition at 6.25 µg/mL in data set [1] of 27%. Further, the Activity result in [2], in [6] and in [8] was “Non-toxic” each time. Moreover, the logP in data set [3] (read-out: logP) amounted to 5.5.

`CC[N+](C)(CC)CCOc1ccc(C(=O)N2C/C(=C\c3ccc([N+](=O)[O-])cc3)C(=O)/C(=C/c3ccc([N+](=O)[O-])cc3)C2)cc1.[I-]`: 6.25 µg/mL produced 0% inhibition in data set [1]. The logP in data set [3] (read-out: logP) turned out to be 1.8. Further, the Activity entry is reported as “Toxic” in data set [4], “Non-toxic” in data set [9] and “Toxic” in [7].

In data set [1], `CCN(CC)CCOc1ccc(C(=O)N2C/C(=C\c3ccccc3)C(=O)/C(=C/c3ccccc3)C2)cc1.Cl` had an inhibition at 6.25 µg/mL of 99%. Besides, the Activity entry in data set [10], in data set [4] and in data set [6] was “Non-toxic” in each case. In [3], this compound had a logP of 7.

The values are drawn from ChEMBL document CHEMBL1157157, “N-Aroyl-3,5-bis(benzylidene)-4-piperidones: a novel class of antimycobacterial agents” (Bioorg Med Chem, 2008).
